Assay [1] addresses Glutamate NMDA receptor; Grin1/Grin2b (Rattus norvegicus, UniProt P35439+Q00960). In words: Inhibitory constant against (S)-glutamate and glycine evoked currents mediated by N-methyl-D-aspartate glutamate receptor NR1a/NR2B expressed in Xenopus oocytes. The format is cell-based, Oocyte. The essentials:
(§1)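 Xenopus laevis oocytes were injected with NR1a and NR2 subunit RNA (1:3 molar ratio, 15-30 ng total) and held in ND-96 at 17 °C for 1-5 days. Currents were recorded by two-microelectrode voltage clamp at a holding potential of […] in 116 mM NaCl, 2 mM KCl, 2 mM BaCl2, 5 mM HEPES, pH 7.4. The steady plateau response to bath-applied 10 µM L-glutamate plus 10 µM glycine was measured. Apparent Ki was obtained as IC50(obs)/(1 + [agonist]/EC50).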

The target of assay [2] is Glutamate NMDA receptor; Grin1/Grin2c (Rattus norvegicus, UniProt P35439+Q00961). Description: Inhibitory constant against (S)-glutamate and glycine evoked currents mediated by N-methyl-D-aspartate glutamate receptor NR1a/NR2C expressed in Xenopus oocytes. Type of assay: cell-based, Oocyte. In a few lines:
as §1

The nature of assay [3]: Inhibitory constant against (S)-glutamate and glycine evoked currents mediated by N-methyl-D-aspartate glutamate receptor NR1a/NR2D expressed in Xenopus oocytes. The format is cell-based, Rattus norvegicus. Particulars: oocyte. The essentials: (§2)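 Xenopus laevis oocytes were injected with NR1a and NR2 subunit RNA (1:3 molar ratio, 15-30 ng total) and held in ND-96 at 17 °C for 1-5 days. The steady plateau response to bath-applied 10 µM L-glutamate plus 10 µM glycine was measured. Apparent Ki was obtained as IC50(obs)/(1 + [agonist]/EC50).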

Assay [4] addresses Glutamate NMDA receptor; Grin1/Grin2a (Rattus norvegicus, UniProt P35439+Q00959). Description: Inhibitory constant against (S)-glutamate and glycine evoked currents mediated by N-methyl-D-aspartate glutamate receptor NR1a/NR2A expressed in Xenopus oocytes. The format is cell-based, Oocyte. In a few lines:
as §2

As a reminder, the Ki is the equilibrium dissociation constant of an inhibitor or competing ligand from its target. High values mean weaker binding, low ones tighter binding.

Sequence of Glutamate NMDA receptor; Grin1/Grin2a (Q00959 whole entry, other chains not shown): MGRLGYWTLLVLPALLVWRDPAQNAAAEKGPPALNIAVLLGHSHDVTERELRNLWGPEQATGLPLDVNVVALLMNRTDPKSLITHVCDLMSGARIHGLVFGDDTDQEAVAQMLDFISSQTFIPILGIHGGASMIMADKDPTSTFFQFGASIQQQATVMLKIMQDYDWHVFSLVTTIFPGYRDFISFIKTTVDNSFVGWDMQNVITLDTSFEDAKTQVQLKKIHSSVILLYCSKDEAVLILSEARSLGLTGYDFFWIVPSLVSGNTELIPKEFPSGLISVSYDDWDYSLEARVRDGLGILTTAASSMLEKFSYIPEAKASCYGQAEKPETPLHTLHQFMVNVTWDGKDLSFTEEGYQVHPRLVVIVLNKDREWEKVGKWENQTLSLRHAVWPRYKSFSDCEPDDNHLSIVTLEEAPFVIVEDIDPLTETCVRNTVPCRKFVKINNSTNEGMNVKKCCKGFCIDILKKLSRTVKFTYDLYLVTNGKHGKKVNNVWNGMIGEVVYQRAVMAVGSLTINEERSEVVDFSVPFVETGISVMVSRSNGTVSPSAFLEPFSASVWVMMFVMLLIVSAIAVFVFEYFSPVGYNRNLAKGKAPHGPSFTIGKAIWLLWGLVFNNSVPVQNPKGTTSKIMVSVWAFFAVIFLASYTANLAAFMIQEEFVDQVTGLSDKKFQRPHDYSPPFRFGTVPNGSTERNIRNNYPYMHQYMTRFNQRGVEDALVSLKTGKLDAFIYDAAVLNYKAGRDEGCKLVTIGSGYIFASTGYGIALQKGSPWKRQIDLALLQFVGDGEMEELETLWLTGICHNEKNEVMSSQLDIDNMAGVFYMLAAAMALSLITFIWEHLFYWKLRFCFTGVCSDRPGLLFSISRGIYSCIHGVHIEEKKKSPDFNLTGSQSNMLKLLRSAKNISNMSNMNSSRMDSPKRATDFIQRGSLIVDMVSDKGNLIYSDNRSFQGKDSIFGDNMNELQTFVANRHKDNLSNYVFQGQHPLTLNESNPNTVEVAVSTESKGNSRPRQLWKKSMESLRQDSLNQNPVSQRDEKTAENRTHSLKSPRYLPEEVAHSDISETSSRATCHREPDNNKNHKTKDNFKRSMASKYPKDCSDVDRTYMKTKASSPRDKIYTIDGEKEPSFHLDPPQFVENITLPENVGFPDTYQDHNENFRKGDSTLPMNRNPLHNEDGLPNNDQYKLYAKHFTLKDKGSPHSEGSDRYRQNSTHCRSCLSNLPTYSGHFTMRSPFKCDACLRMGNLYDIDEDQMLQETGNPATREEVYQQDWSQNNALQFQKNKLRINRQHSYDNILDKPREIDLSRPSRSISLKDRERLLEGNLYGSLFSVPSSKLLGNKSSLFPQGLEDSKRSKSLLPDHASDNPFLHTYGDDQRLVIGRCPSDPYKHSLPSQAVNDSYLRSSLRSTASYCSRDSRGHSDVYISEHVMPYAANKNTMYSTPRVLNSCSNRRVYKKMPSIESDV
Sequence of Glutamate NMDA receptor; Grin1/Grin2c (Q00961 whole entry, other chains not shown): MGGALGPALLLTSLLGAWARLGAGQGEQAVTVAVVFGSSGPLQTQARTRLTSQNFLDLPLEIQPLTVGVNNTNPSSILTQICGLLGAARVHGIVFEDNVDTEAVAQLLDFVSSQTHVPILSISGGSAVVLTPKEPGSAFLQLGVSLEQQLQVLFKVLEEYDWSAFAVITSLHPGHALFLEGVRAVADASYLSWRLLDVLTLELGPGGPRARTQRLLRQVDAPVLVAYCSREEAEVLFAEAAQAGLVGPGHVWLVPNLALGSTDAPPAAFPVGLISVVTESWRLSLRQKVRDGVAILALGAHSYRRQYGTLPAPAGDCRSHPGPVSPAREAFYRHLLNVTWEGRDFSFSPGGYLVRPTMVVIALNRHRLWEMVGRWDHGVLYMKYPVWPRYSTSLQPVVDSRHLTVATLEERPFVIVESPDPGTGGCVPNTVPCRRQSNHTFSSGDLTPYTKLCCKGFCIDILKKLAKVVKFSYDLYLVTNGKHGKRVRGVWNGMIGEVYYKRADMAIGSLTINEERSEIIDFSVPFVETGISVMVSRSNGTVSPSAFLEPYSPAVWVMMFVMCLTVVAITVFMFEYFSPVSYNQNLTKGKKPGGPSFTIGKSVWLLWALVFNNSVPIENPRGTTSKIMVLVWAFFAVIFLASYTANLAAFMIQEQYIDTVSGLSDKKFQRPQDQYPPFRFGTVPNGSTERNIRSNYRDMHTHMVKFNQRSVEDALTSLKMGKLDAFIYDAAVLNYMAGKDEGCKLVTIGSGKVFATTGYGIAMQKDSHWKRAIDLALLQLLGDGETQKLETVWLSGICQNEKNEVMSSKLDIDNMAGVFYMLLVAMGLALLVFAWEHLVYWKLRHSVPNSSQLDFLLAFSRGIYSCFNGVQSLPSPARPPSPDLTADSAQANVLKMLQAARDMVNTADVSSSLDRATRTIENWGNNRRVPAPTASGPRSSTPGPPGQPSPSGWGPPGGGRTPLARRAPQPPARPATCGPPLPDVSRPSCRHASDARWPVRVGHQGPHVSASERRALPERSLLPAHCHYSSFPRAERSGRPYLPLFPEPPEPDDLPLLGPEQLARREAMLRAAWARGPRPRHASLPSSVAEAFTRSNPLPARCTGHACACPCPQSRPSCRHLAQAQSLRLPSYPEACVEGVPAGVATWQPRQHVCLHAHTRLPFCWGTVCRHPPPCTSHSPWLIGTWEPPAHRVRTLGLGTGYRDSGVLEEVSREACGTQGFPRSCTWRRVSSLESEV
Sequence of Glutamate NMDA receptor; Grin1/Grin2b (Q00960 whole entry, other chains not shown): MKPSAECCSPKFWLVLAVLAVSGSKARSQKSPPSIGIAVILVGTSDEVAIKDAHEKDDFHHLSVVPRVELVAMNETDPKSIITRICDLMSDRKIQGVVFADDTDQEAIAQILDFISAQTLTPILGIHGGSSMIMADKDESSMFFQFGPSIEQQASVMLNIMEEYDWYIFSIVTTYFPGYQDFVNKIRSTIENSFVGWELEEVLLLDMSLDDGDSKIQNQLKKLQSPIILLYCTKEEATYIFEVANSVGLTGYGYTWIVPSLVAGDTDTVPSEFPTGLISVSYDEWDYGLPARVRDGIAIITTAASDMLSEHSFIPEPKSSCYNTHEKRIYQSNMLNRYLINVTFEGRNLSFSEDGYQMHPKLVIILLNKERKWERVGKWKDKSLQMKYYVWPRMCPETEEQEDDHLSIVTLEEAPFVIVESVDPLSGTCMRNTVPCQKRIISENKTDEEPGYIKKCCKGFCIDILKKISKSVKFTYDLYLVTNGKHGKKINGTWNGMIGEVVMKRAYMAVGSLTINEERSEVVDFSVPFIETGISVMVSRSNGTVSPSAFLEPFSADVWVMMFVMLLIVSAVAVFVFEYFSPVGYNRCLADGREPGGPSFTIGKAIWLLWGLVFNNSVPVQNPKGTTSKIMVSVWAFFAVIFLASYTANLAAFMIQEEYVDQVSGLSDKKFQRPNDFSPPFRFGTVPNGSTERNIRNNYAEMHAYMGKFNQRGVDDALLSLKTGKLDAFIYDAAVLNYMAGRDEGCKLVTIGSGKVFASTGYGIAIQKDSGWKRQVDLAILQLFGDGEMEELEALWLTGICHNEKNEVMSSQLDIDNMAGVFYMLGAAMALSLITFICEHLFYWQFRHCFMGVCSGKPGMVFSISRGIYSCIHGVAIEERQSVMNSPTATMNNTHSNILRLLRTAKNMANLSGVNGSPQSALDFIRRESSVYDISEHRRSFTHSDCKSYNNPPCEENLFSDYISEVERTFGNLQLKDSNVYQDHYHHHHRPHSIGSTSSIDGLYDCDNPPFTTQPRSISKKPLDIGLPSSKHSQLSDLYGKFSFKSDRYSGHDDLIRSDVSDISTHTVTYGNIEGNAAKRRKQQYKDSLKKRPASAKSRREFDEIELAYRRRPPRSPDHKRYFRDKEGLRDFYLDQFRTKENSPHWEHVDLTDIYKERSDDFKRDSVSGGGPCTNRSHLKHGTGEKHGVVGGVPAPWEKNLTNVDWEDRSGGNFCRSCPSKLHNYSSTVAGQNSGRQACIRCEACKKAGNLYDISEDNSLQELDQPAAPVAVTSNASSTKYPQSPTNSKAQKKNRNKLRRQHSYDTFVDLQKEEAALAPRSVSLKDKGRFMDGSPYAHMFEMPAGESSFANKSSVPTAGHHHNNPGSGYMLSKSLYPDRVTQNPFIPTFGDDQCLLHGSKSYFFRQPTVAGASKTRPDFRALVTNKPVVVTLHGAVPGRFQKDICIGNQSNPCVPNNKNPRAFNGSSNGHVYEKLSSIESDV

As for `O=C(O)[C@H]1NCCN(C(=O)/C=C/c2ccccc2)[C@H]1C(=O)O`, the inhibition constant (Ki) turned out to be 18 µM in assay [1], 27 µM in assay [2], 59.7 µM in assay [3] and 13.2 µM in assay [4].

For the compound `O=C(O)[C@H]1NCCN(Cc2ccc3c(ccc4ccccc43)c2)[C@H]1C(=O)O`, the Ki in assay [1] turned out to be 10.2 µM; in assay [2], 2.67 µM; in assay [3], 3.18 µM; in assay [4], 11.2 µM.

Regarding `O=C(O)[C@H]1NCCN(C(=O)c2ccc3c(ccc4cc(Br)ccc43)c2)[C@H]1C(=O)O`, the Ki was 0.25 µM in assay [1], 0.0994 µM in assay [2], 0.15 µM in assay [3] and 0.32 µM in assay [4].

With `O=C(O)[C@H]1NCCN(C(=O)/C=C/c2ccc3ccccc3c2)[C@H]1C(=O)O`, the Ki in assay [1] came out at 0.3 µM; in assay [2] it was 0.85 µM; in assay [3], 1.94 µM; in assay [4], 0.84 µM.

With `C[C@H](NC(c1cccc2nc(O)c(O)nc12)P(=O)(O)O)c1ccc(Br)cc1` (stereo partly specified), the Ki in assay [1] amounted to 0.067 µM; in assay [2], 0.0116 µM; in assay [3] it was 0.037 µM; in assay [4], 0.0054 µM.

With `O=C(O)[C@H]1NCCN(S(=O)(=O)c2ccc(-c3ccccc3)cc2)[C@H]1C(=O)O`, the Ki in assay [1] was determined as 16.2 µM; in assay [2] it was 8.67 µM; in assay [3] it was 10.9 µM; in assay [4], 13.6 µM.

Turning to `O=C(O)[C@H]1NCCN(C(=O)c2ccc3c(ccc4ccccc43)c2)[C@H]1C(=O)O`, the Ki in assay [1] stood at 0.31 µM; in assay [2], 0.096 µM; in assay [3] it was 0.125 µM; in assay [4], 0.55 µM.

Turning to `O=C(O)[C@H]1NCCN(C(=O)c2ccc3c(c2)Cc2ccccc2-3)[C@H]1C(=O)O`, the Ki in assay [1] stood at 3.25 µM; in assay [2], 1.17 µM; in assay [3], 2.17 µM.

Consider `N[C@H](CCCCCP(=O)(O)O)C(=O)O`, for which the Ki in assay [1] worked out at 4.14 µM; in assay [2], 6.42 µM; in assay [3] it was 17.1 µM; in assay [4] it was 0.49 µM.

Turning to `O=C(O)[C@H]1NCCN(C(=O)c2ccc3ccc4ccccc4c3c2)[C@H]1C(=O)O`, the Ki in assay [1] amounted to 19.3 µM; in assay [2], 4.22 µM; in assay [3] it was 2.78 µM; in assay [4], 14.2 µM.

In the case of `O=C(O)[C@H]1NCCN(C(=O)c2ccc(-c3ccccc3)cc2)[C@H]1C(=O)O`, the Ki in assay [1] stood at 5.01 µM; in assay [2], 8.98 µM; in assay [3], 4.29 µM; in assay [4], 15.8 µM.

Turning to `O=C(O)[C@H]1CN(CCCP(=O)(O)O)CCN1`, the Ki was 0.27 µM in assay [1], 0.63 µM in assay [2], 1.99 µM in assay [3] and 0.041 µM in assay [4].

With `O=C(O)[C@@H]1NCCN(C(=O)c2ccc3c(ccc4ccccc43)c2)[C@H]1C(=O)O`, the Ki in assay [1] was 9.08 µM; in assay [2], 4.88 µM; in assay [3], 6.03 µM; in assay [4], 10.5 µM.

As to `O=C1c2ccccc2-c2ccc(C(=O)N3CCN[C@H](C(=O)O)[C@@H]3C(=O)O)cc21`, the Ki was determined as 9.36 µM in assay [1], 4.42 µM in assay [2], 6.45 µM in assay [3] and 7.97 µM in assay [4].

Turning to `O=C(O)[C@H]1NCCN(C(=O)c2ccc3c(c2)CCc2cc(Br)ccc2-3)[C@H]1C(=O)O`, the inhibition constant (Ki) in assay [1] stood at 2.15 µM; in assay [2], 0.66 µM; in assay [3], 1.03 µM; in assay [4] it was 3.88 µM.

Turning to `O=C(O)[C@H]1NCCN(C(=O)c2ccccc2)[C@H]1C(=O)O`, the Ki in assay [1], in assay [2], in assay [3] and in assay [4] was more than 100 µM each time.

Take `O=C(O)[C@H]1NCCN(C(=O)c2ccc3ccccc3c2)[C@H]1C(=O)O`: the Ki in assay [1] is 18.2 µM; in assay [2] it was 3.89 µM.

`O=C(O)[C@H]1NCCN(C(=O)c2ccc(-c3ccc(F)cc3)cc2)[C@H]1C(=O)O`: the Ki turned out to be 13.4 µM in assay [1], 7.38 µM in assay [2], 8.02 µM in assay [3] and 8.78 µM in assay [4].

In the case of `O=C(O)[C@H]1NCCN(C(=O)c2ccc3c(c2)CCc2ccccc2-3)[C@H]1C(=O)O`, the Ki in assay [1] was found to be 0.76 µM; in assay [2], 0.29 µM; in assay [3], 0.57 µM; in assay [4] it was 1.54 µM.

On to `N[C@H](CCCP(=O)(O)O)C(=O)O`, for which the inhibition constant (Ki) in assay [1] was 0.46 µM; in assay [2], 1.64 µM; in assay [3], 3.71 µM; in assay [4], 0.28 µM.

`O=C(O)[C@H]1NCCN(C(=O)c2ccc(-c3ccccc3Br)cc2)[C@H]1C(=O)O`: the Ki in assay [1] was determined as 22.1 µM; in assay [2] it was 8.49 µM; in assay [3] it was 12.9 µM; in assay [4] it was 42.9 µM.

The values above are taken from ChEMBL document CHEMBL1143579, “Synthesis and pharmacology of N1-substituted piperazine-2,3-dicarboxylic acid derivatives acting as NMDA receptor antagonists” (J Med Chem, 2005).
